Results published in ChEMBL document CHEMBL1921740, “Pyrrolamide DNA gyrase inhibitors: optimization of antibacterial activity and efficacy” (Bioorg Med Chem Lett, 2011).
Values after ≈ are worked out from the molar mass of the structure shown.

Columns and labels:
Moraxella catarrhalis = experiment: Antibacterial activity against Moraxella catarrhalis ARC445; type: functional
Escherichia coli [1] = experiment: Antibacterial activity against Escherichia coli ARC523; type: functional
Staphylococcus aureus [2] = experiment: Antibacterial activity against Staphylococcus aureus ARC516; type: functional
Enterococcus faecium = experiment: Antibacterial activity against Enterococcus faecium ARC073; type: functional
Streptococcus pneumoniae [3] = experiment: Antibacterial activity against Streptococcus pneumoniae ARC548; type: functional
Haemophilus influenzae = experiment: Antibacterial activity against Haemophilus influenzae ARC446; type: functional
Staphylococcus aureus [4] = experiment: Antibacterial activity against methicillin-resistant, quinolone-resistant Staphylococcus aureus ARC517; type: functional
DNA gyrase subunit B = DNA gyrase subunit B (Staphylococcus aureus, UniProt P0A0K8); experiment: Inhibition of ATPase activity of recombinant Staphylococcus aureus DNA gyrase B hybrid tetramer enzyme reconstituted from Escherichia coli GyrA by ammonium molybdate/malachite green phosphate assay
DNA gyrase subunit B, sequence (P0A0K8 whole entry): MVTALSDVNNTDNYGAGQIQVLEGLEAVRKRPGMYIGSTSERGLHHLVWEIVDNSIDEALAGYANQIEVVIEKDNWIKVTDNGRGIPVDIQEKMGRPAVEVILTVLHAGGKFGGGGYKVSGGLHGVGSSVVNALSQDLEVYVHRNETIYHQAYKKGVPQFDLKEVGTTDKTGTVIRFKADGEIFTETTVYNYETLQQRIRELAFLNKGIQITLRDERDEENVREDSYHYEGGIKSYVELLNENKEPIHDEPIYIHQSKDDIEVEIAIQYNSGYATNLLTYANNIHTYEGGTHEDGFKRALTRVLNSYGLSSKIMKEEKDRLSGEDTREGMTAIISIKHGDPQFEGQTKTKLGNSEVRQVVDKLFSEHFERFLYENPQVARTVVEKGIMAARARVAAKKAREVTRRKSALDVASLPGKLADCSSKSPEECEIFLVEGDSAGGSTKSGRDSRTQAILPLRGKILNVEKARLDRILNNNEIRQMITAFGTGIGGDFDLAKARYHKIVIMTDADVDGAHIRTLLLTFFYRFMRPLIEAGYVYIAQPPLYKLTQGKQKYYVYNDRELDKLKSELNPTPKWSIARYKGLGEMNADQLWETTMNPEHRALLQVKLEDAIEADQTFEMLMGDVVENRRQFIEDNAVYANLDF
Method in brief: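 GyrB ATPase activity of a hybrid tetramer reconstituted in vitro from recombinant S. aureus protein. Released phosphate detected with ammonium molybdate/malachite green. Test compound assayed across a range of concentrations.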

Escherichia coli [5] = experiment: Antibacterial activity against TolC-deficient Escherichia coli ARC524; type: functional
Streptococcus pneumoniae [6] = experiment: Antibacterial activity against Streptococcus pneumoniae ARC548 infected in po dosed CD1 mouse lung infection pneumonia model assessed as dose required to maximum effect on reduction of viable bacterial counts administered 18 hrs after post infection measured after 24 hrs; type: functional
Method in brief: (§1)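 Mice infected in the lung with S. pneumoniae received oral doses of drug or vehicle starting 18 h post-infection, at 40, 60 or 80 mg/kg, with a pre-treatment control group. Lungs were taken 24 h after treatment began, and homogenates were serially diluted and plated for viable counts. Results are reported as group mean log CFU/lung ± standard error.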

Streptococcus pneumoniae [7] = experiment: Antibacterial activity against Streptococcus pneumoniae ARC548 infected in po dosed CD1 mouse lung infection pneumonia model assessed as reduction in viable bacterial counts administered 18 hrs after post infection measured after 24 hrs; type: functional; method in brief: as §1
[8] = Moraxella catarrhalis, ARC445, read-out: MIC
[9] = Staphylococcus aureus, ARC516, read-out: MIC
[10] = Enterococcus faecium, ARC073, read-out: MIC
[11] = Streptococcus pneumoniae, ARC548, read-out: MIC
[12] = Haemophilus influenzae, ARC446, read-out: MIC
[13] = Staphylococcus aureus, ARC517, read-out: MIC
[14] = Escherichia coli, ARC524, read-out: MIC

Row | Compound | MIC (Moraxella catarrhalis; [8]) [µg/mL] | MIC (Escherichia coli [1]) [µg/mL] | MIC (Staphylococcus aureus [2]; [9]) [µg/mL] | MIC (Enterococcus faecium; [10]) [µg/mL] | MIC (Streptococcus pneumoniae [3]; [11]) [µg/mL] | MIC (Haemophilus influenzae; [12]) [µg/mL] | MIC (Staphylococcus aureus [4]; [13]) [µg/mL] | IC50 (DNA gyrase subunit B) [nM] | MIC (Escherichia coli [5]; [14]) [µg/mL] | MIC (Moraxella catarrhalis) [µg/mL] | MIC (Staphylococcus aureus [2]) [µg/mL] | MIC (Enterococcus faecium) [µg/mL] | MIC (Streptococcus pneumoniae [3]) [µg/mL] | MIC (Haemophilus influenzae) [µg/mL] | MIC (Staphylococcus aureus [4]) [µg/mL] | MIC (Escherichia coli [5]) [µg/mL] | Activity (Streptococcus pneumoniae [6]) [mg/kg] | Activity (Streptococcus pneumoniae [7]) | ED50 (Streptococcus pneumoniae [7]) [mg/kg]
1 | Cc1[nH]c(C(=O)NC2CCN(c3ncc(C(=O)O)s3)CC2)c(Cl)c1Cl | 0.5 (≈ 1.24 µM) | > 64 | 8 (≈ 19.8 µM) | 2 (≈ 4.96 µM) | 0.5 (≈ 1.24 µM) | 2 (≈ 4.96 µM) | 8 (≈ 19.8 µM) | 20 | 0.25 (≈ 0.62 µM) |  |  |  |  |  |  |  |  |  | 
2 | Cc1[nH]c(C(=O)NC2CCN(C3CN[C@H](C(=O)O)C3)CC2)c(Cl)c1Cl (stereo not given in full) | > 64 | > 64 | > 64 | > 64 | > 64 | > 64 | > 64 | 129000 | > 64 |  |  |  |  |  |  |  |  |  | 
3 | Cc1[nH]c(C(=O)NC2CCN(c3nnco3)CC2)c(Cl)c1Cl | 4 (≈ 11.6 µM) | > 64 | 32 (≈ 93 µM) | 32 (≈ 93 µM) | 4 (≈ 11.6 µM) | 64 (≈ 186 µM) | 32 (≈ 93 µM) | 230 | 4 (≈ 11.6 µM) |  |  |  |  |  |  |  |  |  | 
4 | Cc1[nH]c(C(=O)NC2CCN(c3cc(C(N)=O)cc(Cl)n3)CC2)cc1Cl |  | > 64 | > 32 | > 32 | 4 (≈ 10.1 µM) | > 64 | 32 (≈ 80.8 µM) | 110 | 8 (≈ 20.2 µM) |  |  |  |  |  |  |  |  |  | 
5 | Cc1[nH]c(C(=O)NC2CCN(c3nc(C(=O)O)cs3)CC2)c(Cl)c1Cl | 0.5 (≈ 1.24 µM) | > 64 | 8 (≈ 19.8 µM) | 4 (≈ 9.92 µM) | 0.5 (≈ 1.24 µM) | 2 (≈ 4.96 µM) | 8 (≈ 19.8 µM) | 20 | 0.25 (≈ 0.62 µM) |  |  |  |  |  |  |  |  |  | 
6 | Cc1[nH]c(C(=O)N[C@H]2CCN(c3ncc(C(=O)O)s3)C[C@H]2F)c(Cl)c1Cl (racemic) |  | > 64 |  |  |  |  |  | < 10 |  | <0.06 | 2 (≈ 4.75 µM) | 0.5 (≈ 1.19 µM) | 0.13 (≈ 0.309 µM) | 0.5 (≈ 1.19 µM) | 4 (≈ 9.49 µM) | 0.13 (≈ 0.309 µM) |  |  | 
7 | Cc1[nH]c(C(=O)NC2CCN(c3cc(C(N)=O)cc(Cl)n3)CC2)c(Cl)c1Cl | 2 (≈ 4.64 µM) | > 64 | 4 (≈ 9.29 µM) | 4 (≈ 9.29 µM) | 1 (≈ 2.32 µM) | > 64 | 4 (≈ 9.29 µM) | 30 | 2 (≈ 4.64 µM) |  |  |  |  |  |  |  |  |  | 
8 | Cc1[nH]c(C(=O)NC2CCN(c3cc(C(N)=O)cc(Cl)n3)CC2)cc1C#N |  |  |  |  | 4 (≈ 10.3 µM) | > 64 | > 64 | 150 |  |  |  |  |  |  |  |  |  |  | 
9 | Cc1[nH]c(C(=O)N[C@H]2CCN(c3ncc(C(=O)O)s3)C[C@H]2F)c(Cl)c1Cl |  |  |  |  |  |  |  | 35 |  | 1 (≈ 2.37 µM) | 16 (≈ 38 µM) | 4 (≈ 9.49 µM) | 2 (≈ 4.75 µM) | 4 (≈ 9.49 µM) | 32 (≈ 76 µM) | 0.5 (≈ 1.19 µM) |  |  | 
10 | CONC(=O)c1cnc(N2CCC(NC(=O)c3[nH]c(C)c(Cl)c3Cl)CC2)s1 | 1 (≈ 2.31 µM) | > 64 | 8 (≈ 18.5 µM) | 8 (≈ 18.5 µM) | 1 (≈ 2.31 µM) | 16 (≈ 37 µM) | 8 (≈ 18.5 µM) | 50 | 0.25 (≈ 0.578 µM) |  |  |  |  |  |  |  |  |  | 
11 | Cc1[nH]c(C(=O)NC2CCN(c3cc(C(N)=O)cc(Cl)n3)CC2)cc1Br | 8 (≈ 18.2 µM) | > 64 | 32 (≈ 72.6 µM) | > 64 | 4 (≈ 9.08 µM) | 64 (≈ 145 µM) | 32 (≈ 72.6 µM) | 100 | 4 (≈ 9.08 µM) |  |  |  |  |  |  |  |  |  | 
12 | Cc1ccc(C(=O)NC2CCN(c3cc(C(N)=O)cc(Cl)n3)CC2)[nH]1 | > 64 | > 64 | > 64 | > 64 | > 64 | > 64 | > 64 | 6900 | > 64 |  |  |  |  |  |  |  |  |  | 
13 | Cc1[nH]c(C(=O)N[C@@H]2CCN(c3ncc(C(=O)O)s3)C[C@H]2F)c(Cl)c1Cl (racemic) | 16 (≈ 38 µM) | > 64 | > 64 | 32 (≈ 76 µM) | 8 (≈ 19 µM) | 64 (≈ 152 µM) | > 64 | 110 | 4 (≈ 9.49 µM) |  |  |  |  |  |  |  |  |  | 
14 | Cc1[nH]c(C(=O)NC2CCN(c3cc(C(=O)O)cc(Cl)n3)CC2)c(Cl)c1Cl | 0.13 (≈ 0.301 µM) | > 64 | 2 (≈ 4.63 µM) | 1 (≈ 2.32 µM) | 0.5 (≈ 1.16 µM) | 4 (≈ 9.27 µM) | 2 (≈ 4.63 µM) | 10 | 0.25 (≈ 0.579 µM) |  |  |  |  |  |  |  |  |  | 
15 | Cc1[nH]c(C(=O)N[C@@H]2CCN(c3ncc(C(=O)O)s3)C[C@@H]2F)c(Cl)c1Cl | 0.06 (≈ 0.142 µM) | > 64 | 2 (≈ 4.75 µM) | 0.25 (≈ 0.593 µM) | 0.06 (≈ 0.142 µM) | 0.25 (≈ 0.593 µM) | 2 (≈ 4.75 µM) |  | 0.06 (≈ 0.142 µM) |  |  |  |  |  |  |  | 80 | Dose-dependent effect | 54
